Test results as given in publication PMC5397363 (Molecular microbiology, 2017).
Several values for one entry are separate records, joined by “and”; a condition that tells them apart may be missing. Equal entries are not always repeated. * marks the point of attachment. CH2Cl = ClC*

Legend:
Prp [1] = molecular target: T1, Prp (Staphylococcus aureus, UniProt Q2FXS9); test: Reaction of Prp with Ellman's reagent under non-denaturing conditions
Prp [2] = molecular target: T1, Prp; test: Fluorogenic peptide cleavage assay, Michaelis-Menten kinetics of wild-type Prp; assay type: biochemical; details: pH 7.0
Prp [3] = molecular target: T1, Prp; test: Inhibition of Prp by chloromethylketone-containing substrate peptide; assay type: biochemical
Outline: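 Recombinant S. aureus Prp was purified on Ni-NTA, with the His6-SUMO tag removed by Ulp1. It was tested in a fluorogenic peptide cleavage assay in 50 mM sodium phosphate pH 7.0 with 1.5 mM DTT, 2.35 mM EDTA and 2.53% DMSO (final). Fluorescence (ex 325/em 414 nm) was read every 8 s for 10 min at ambient temperature. Percent inhibition was taken from initial velocities relative to a no-inhibitor control.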

T1 sequence (Q2FXS9 whole entry): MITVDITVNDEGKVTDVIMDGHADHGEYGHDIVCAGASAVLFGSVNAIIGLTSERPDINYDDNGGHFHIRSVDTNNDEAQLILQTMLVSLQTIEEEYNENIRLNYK

Compound: O=C(O)c1cc(SSc2ccc([N+](=O)[O-])c(C(=O)O)c2)ccc1[N+](=O)[O-] [Ellman’s reagent, 5,5′-dithiobis(2-nitrobenzoic acid)]
- reaction with Prp (qualitative) (Prp [1]): readily reacts

Compound: 2-aminobenzoic acid-KLNLQFFASKK-dinitrophenol [fluorogenic substrate]
- turnover number (kcat) (Prp [2]; ET constrained to 42.765 nM active sites (2 per dimer)): 0.0458 ± 0.0014 s⁻¹ and 0.05 ± 0.00 s⁻¹
- specificity constant (kcat/Km) (Prp [2]): 251100 ± 39300 M⁻¹ s⁻¹ and 250000 ± 40000 M⁻¹ s⁻¹

Compound: Ac-KLNLQFF-CH2Cl
- inhibition of Prp (qualitative) (Prp [3]): inhibited
